# Screening data deposited in PubChem by several laboratories.
# A selection: hits, their analogues and other compounds. The true share with any hit is near 2.9%.
# RBBP9 inh: inhibitors of human serine hydrolase RBBP9. recombinant RBBP9, FP-Rh probe fluorescence polarization. inhibition, % at 7.94 µM. 220,000 tested, 0.2% active. AID 1515;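 active = inhibition above the campaign mean of all tested compounds plus 3 SD, cut at about 14% in these data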;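 note: plate controls were DMSO wells with RBBP9 for no effect and wells lacking RBBP9 protein for full effect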
#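 System: RBBP9 protein / Buffer or medium: Tris/NaCl buffer pH 8.0 with 0.1% Pluronic / Probe or stimulus: Serine-hydrolase probe FP-Rh, 375 nM pre-mixing / Dosing: 7.94 µM single dose, 0.794% DMSO / Times: enzyme-compound preincubation 30 min, then probe labeling 45 min, 25 °C / Technique: fluorescence polarization (mP), excitation 525 nm, emission 598 nm / Replication: singlicate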
# RanGTP-Impb inh: inhibitors of RanGTP-importin-beta interaction, primary screen, biochemical, FRET, CFP-Ran, YFP-importin-beta, homogeneous; 300,000 tested, 1.1% active; inhibition, % (test concentration not listed); cell-free CFP-Ran/YFP-importin-beta FRET ratio;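 active = more than half of the replicate wells show a fall in the fluorescence ratio signal beyond about 16%, limit read from the data, passing the limit was not always enough; inconclusive = exactly half of the replicate wells pass the set limit; inactive = fewer than half of replicates pass the limit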;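 note: 0% = DMSO wells and 100% = Ran loaded with GDP instead of GTP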
# Runt-SMMHC FRET: Runt domain-CBFb-SMMHC interaction inhibition | Q01196+Q13951 | inhibition, % at 20 µM | Cerulean-Runt/Venus-CBFb-SMMHC FRET ratio 530/480, 1 h | 220,000 tested, 0.74% active;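 active = mean inhibition across duplicate retests at 20 µM reaching about 50%, limit read from the data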;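 note: 0% = DMSO wells and 100% = wells with excess untagged CBFb-SMMHC; inhibitors lower the FRET ratio by blocking Runt binding to CBFb-SMMHC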
# Target sequence (Q01196 whole entry, looked up, the tested form may be a part): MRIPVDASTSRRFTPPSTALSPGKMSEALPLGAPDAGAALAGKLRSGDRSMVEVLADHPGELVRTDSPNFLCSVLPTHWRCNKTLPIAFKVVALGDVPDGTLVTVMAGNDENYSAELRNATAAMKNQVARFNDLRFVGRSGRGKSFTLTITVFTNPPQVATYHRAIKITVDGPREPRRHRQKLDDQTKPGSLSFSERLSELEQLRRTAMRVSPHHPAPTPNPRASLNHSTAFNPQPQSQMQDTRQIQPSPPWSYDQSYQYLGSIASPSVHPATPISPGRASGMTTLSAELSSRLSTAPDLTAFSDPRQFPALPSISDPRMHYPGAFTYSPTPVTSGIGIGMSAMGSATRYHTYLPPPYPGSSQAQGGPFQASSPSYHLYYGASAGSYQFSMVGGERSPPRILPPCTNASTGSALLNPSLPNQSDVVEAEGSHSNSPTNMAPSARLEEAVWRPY
# Target sequence (Q13951 whole entry, looked up, the tested form may be a part): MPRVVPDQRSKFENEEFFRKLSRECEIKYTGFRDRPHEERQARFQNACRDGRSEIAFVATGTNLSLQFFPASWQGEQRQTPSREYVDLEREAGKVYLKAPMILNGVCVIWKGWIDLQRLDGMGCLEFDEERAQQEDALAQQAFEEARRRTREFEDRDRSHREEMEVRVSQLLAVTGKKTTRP
# PfM18AAP inh-1: PfM18AAP enzyme inhibition; 290,000 tested, 1.2% active; inhibition, % at 7.35 µM; recombinant PfM18AAP, H-Glu-NHMec fluorogenic cleavage;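 active = inhibition above the campaign mean inhibition over all tested compounds plus 3 SD, cut at about 28% in these data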;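 note: 0% = plate median of test compound wells and 100% = 2 mM ZnCl2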
# Hck Nef HTS: inhibitors of human Hck kinase activated by Nef. 220,000 tested, 0.68% active. inhibition, % at 20 µM. Recombinant Hck-YEEI plus Nef, Z-Lyte FRET kinase assay. P08631;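 active = Hck-Nef kinase inhibition above about 50%, limit read from the data; inactive = inhibition below that limit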;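 note: 0% = DMSO with Hck plus Nef and 100% = Hck alone without Nef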
# Runt-CBFb FRET: blocks binding of human RUNX1 Runt domain to CBFb; Q01196+Q13951; Cerulean-Runt/Venus-CBFb FRET ratio 530/480, 1 h; inhibition, % at 20 µM; 220,000 tested, 0.46% active; AID 1496;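 active = inhibition over about 50% at 20 µM in the single-dose screen, limit read from the data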;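 note: 0% = DMSO wells and 100% = excess unlabeled CBFb competitor control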
#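 Buffer or medium: Tris pH 7.5 buffer with BSA. Assay system: Cerulean-labeled Runt domain protein. Amount: each fluorescent fusion protein 100 nM. Read-out basis: loss of energy transfer signal. Incubation: 1 h compound exposure, room temperature. Probe or stimulus: Venus-CBFb binding partner, 100 nM. Detection: FRET, excitation 422 nm, emission at 530 and 480 nm.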
# PfM18AAP inh-2: confirmation of Plasmodium falciparum M18 aspartyl aminopeptidase inhibitors; recombinant PfM18AAP, H-Glu-NHMec fluorogenic cleavage; 2,400 tested, 28% active; shares compounds with PfM18AAP inh-1; inhibition, % at 7.35 µM; AID 2170;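 active = mean inhibition over replicate wells above the hit cutoff set for the earlier primary screen, cut at about 29% in these data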;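 note: 0% = median of test compound wells and 100% = 2 mM ZnCl2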
# CTSL1 confirm: Cathepsin L (human) inhibition, confirmation. shares compounds with PfM18AAP inh-1. purified cathepsin L1, Z-Leu-Arg-MCA fluorescence. inhibition, % at 5.96 µM. 2,400 tested, under 10 active. AID 2178;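 active = average inhibition across replicates above the hit cutoff set in the earlier primary screen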;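 note: 0% = median of test compound wells and 100% = Z-Phe-Ala-diazomethylketone 1 µM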
# YIC counter: counter-screen for RanGTP-importin-beta inhibitors: YIC FRET probe; shares compounds with RanGTP-Impb inh; Purified YIC probe, intramolecular FRET ratio YFP/CFP; IC50, µM; 1,000 tested, 40% active;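 active = fitted half-maximal inhibitory concentration no more than tenfold above the top dose tested; inconclusive = flat fit with 30 to 70% activity, or poor fit; inactive = half-maximal concentration beyond tenfold above the top dose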
# Hck-Nef confirm: Hck-Nef kinase inhibition, confirmation. Recombinant Hck-YEEI:Nef, Z-Lyte FRET kinase assay. 1,300 tested, 28% active. shares compounds with Hck Nef HTS. calls only at 10 µM;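 active = average inhibition of at least 50%, with Z-scores no higher than 3 in both the phospho-tyrosine peptide and fluorescence counterscreens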
# Active calls of the source: *; i = inactive; ? = inconclusive; · = no result given.
SMILES,RBBP9 inh,RanGTP-Impb inh,Runt-SMMHC FRET,PfM18AAP inh-1,Hck Nef HTS,Runt-CBFb FRET,others
O=C1CCCN1c1ccc(S(=O)(=O)O)cc1 (tested in a mixture with another compound),-4,0,-1,80*,3,0,PfM18AAP inh-2=79*;CTSL1 confirm=-4
N#Cc1c(/N=C/c2ccc(O)cc2O)sc2c1C1CCN2CC1,-6,39*,59*,40*,4,64*,PfM18AAP inh-2=12;CTSL1 confirm=7;YIC counter=>26
Nc1c(C(=O)NCCN2CCOCC2)c2nc3ccccc3nc2n1Cc1ccco1,-11,64*,·,5,58*,72*,Hck-Nef confirm=i
COCCCn1c(N)c(C(=O)OC(C)COC)c2nc3ccccc3nc21 (configuration not stated),1,25*,94*,17,37,79*,YIC counter=27*
C=CCNC(=S)/N=C/c1c(O)[nH]c(=O)[nH]c1=O,-10,-1,-6,7,83*,2,Hck-Nef confirm=i
O=C1NC(=O)N(Cc2ccccc2)C(=O)/C1=C\N1CCCc2ccccc21,-5,27*,48,5,0,37,YIC counter=>50
O=c1ccc2cc(O[C@@H]3O[C@@H](CO)[C@H](O)[C@@H](O)[C@@H]3O)c(O)cc2o1,·,102*,·,32*,·,·,PfM18AAP inh-2=-10;CTSL1 confirm=7
CCCCCCCCN=Cc1c(O)[nH]c(=O)[nH]c1=O,-4,0,-5,4,2,1,
Cc1cccc(-n2c(O)c(/C=C/C=Nc3ccccc3)c(=O)[nH]c2=O)c1,-6,34*,75,1,6,31,YIC counter=2.8*
CCOCCCNC(=O)C1c2cc(OC)c(OC)cc2C(=O)N2CCCCC12 (configuration not stated),1,-1,0,-3,2,-1,
CC(C)CCNC(=O)c1c(N)n(CC2CCCO2)c2nc3ccccc3nc12 (configuration not stated),-6,93*,20,-10,58*,2,Hck-Nef confirm=i
N#Cc1ccccc1NC(=O)CN1CC=C(c2ccccc2)CC1,-3,2,-1,6,55*,-3,Hck-Nef confirm=i
COc1ccc(-n2c(O)c(C=NCCN3CCN(C(C)=O)CC3)c(=O)[nH]c2=S)cc1,·,2,·,-2,·,·,
O=c1[nH]c(=O)n(Cc2ccco2)c(O)c1C=NCCN1CCOCC1,-4,-1,-4,-2,2,1,
Cc1ccc2[nH]c(=S)n(-c3cccnc3)c(=O)c2c1,-2,0,1,-10,15,0,
COCCOC(=O)C1=C(C)OC(N)=C(C(=O)OC)C12C(=O)Nc1ccccc12 (configuration not stated),-7,16*,2,7,0,-1,YIC counter=>50
CCOc1c(P(=S)(N(C)C)N(C)C)c(C)nn1-c1ccccc1,-4,3,-6,0,1,0,
O=C(Cc1ccccc1)OCCN1CCOCC1,2,2,6,3,5,0,
Cc1cccn2c(NCC3CCCO3)c(C(C)C)nc12 (configuration not stated),-12,-2,-2,6,-7,-4,
C=CCn1c(O)c(C(C)=NCCc2ccccc2)c(=O)[nH]c1=O,1,23*,-4,-13,-2,1,YIC counter=>50
CC1=CC(=C2C(=O)NC(=S)NC2=O)C=C(C(F)(F)F)N1CCc1ccccc1,-8,5,-41,0,20,-15,
C[N+]1(CCC(C(N)=O)(c2ccccc2)c2ccccc2)CCCCC1,·,-2,·,·,·,·,
CCOC(=O)c1c(N)n(CCN2CCCCC2)c2nc3ccccc3nc12,-1,51*,99*,-2,29,41,YIC counter=45*
COc1ccccc1N1C(=O)CC(=O)NC1=O,·,-3,·,6,·,·,
O=C1NC(=O)C(=CN2CCc3ccccc32)C(=O)N1,-8,?,5,3,-12,4,
SMILES,RBBP9 inh,RanGTP-Impb inh,Runt-SMMHC FRET,PfM18AAP inh-1,Hck Nef HTS,Runt-CBFb FRET,others
COCCNC(=O)c1c(NC(=O)c2ccco2)n(Cc2ccccc2)c2nc3ccccc3nc12,-3,31*,98*,5,8,33,YIC counter=0.93*
CC1=Nc2cc(C(=O)N3CCC4(CC3)OCCO4)ccc2Sc2ccc(Cl)cc21,·,-6,·,3,·,·,
NC(=S)/N=C/c1c(O)[nH]c(=O)[nH]c1=O,5,4,3,3,63*,4,Hck-Nef confirm=i
COCCCn1c(N)c(C(=O)Nc2ccccc2)c2nc3ccccc3nc21,-3,19*,16,0,16,7,YIC counter=25*
CC1(C)Cc2c(sc3c2C(=O)NC(c2cccnc2)N3)CO1 (configuration not stated),-4,5,-3,-7,2,4,
CC1(C)C2SCC(=O)N2CCN1CC(=O)NN (configuration not stated),-1,6,-1,-6,4,0,
O=C(NC1(C(F)(F)F)Oc2ccccc2O1)N1CCC2(CC1)OCCO2,-9,2,-2,71*,7,11,PfM18AAP inh-2=68*;CTSL1 confirm=-9
CCCCCOc1ccc(C)cc1CN(CCCl)CCCl,0,1,-6,-3,1,0,
Cc1cc(C)c(N=Cc2c(O)[nH]c(=O)[nH]c2=O)c(C)c1,·,-1,·,-11,·,·,
CC(C)(C)NC(=O)NC(=O)CN1CC=C(c2ccccc2)CC1,-5,·,-1,5,19,1,
C[C@]12CCC3[C@@H](CCC4=CC(=O)CC[C@@]43CO)C1CCC2=O (some centres not stated),·,-3,·,-5,·,·,
CCCCn1c(O)c(/C=N/NC(=O)c2ccncc2)c(=O)[nH]c1=O,-5,1,5,3,-16,3,
CN(C)C(CNC(=O)Cc1c(Cl)cccc1Cl)c1ccccc1 (configuration not stated),5,2,-3,-13,-2,-3,
CCN(CC)P(=S)(c1c(C)nc2ccccn12)c1c(C)nc2ccccn12,5,4,4,32*,20,12,PfM18AAP inh-2=-15;CTSL1 confirm=0
CCCCn1c(C)c(C(=O)OCC)c2c(CN3CCCC3)c(O)ccc21,·,1,·,27,·,·,
O=C(N/N=C/c1c(O)n(Cc2ccc(F)cc2)c(=S)[nH]c1=O)c1ccncc1,-1,10,84*,5,-53,69*,
Nc1ccc2ccc3cccc[n+]3c2c1,·,-337,·,5,·,·,
